Series [1] in a line: Partition coefficient (logP). The format is physicochemical. Conditions: octanol/water.
The test system of series [2] is Mus musculus. In words: Sleeping time of mice was determined after intravenous administration of compound at 15 umol/kg of Body Weight. It is filed as functional. In a few lines: (§1)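 Swiss Webster mice (30 ± 2 g), 8–16 per group; 15 µmol/kg compound iv via tail vein in degassed saline, vehicle controls 1.5 mL/kg. Sodium pentobarbital 60 mg/kg ip after 10 min; sleeping time timed from loss to regain of righting reflex.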

Series [3] is described as follows: Capacity factor of compound was determined by immobilized artificial membrane chromatography. The format is ADME. In a few lines: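 Immobilized artificial membrane HPLC, isocratic 10 mM ammonium acetate pH 5.4 at 1.0 mL/min, detection by ESI-MS (pyridinium salts) or APCI-MS (dihydropyridine prodrugs). k'IAM = (tR compound − tR citric acid)/tR citric acid, citric acid serving as void marker.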

The subject of series [4] is Mus musculus. In words: Sleeping time decrease in mice was determined after intravenous administration of compound at 15 umol/kg of body weight. It is filed as functional. In a few lines: (§2)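 Swiss Webster mice (30 ± 2 g), 8–16 per group, given compound iv via tail vein in degassed saline; controls received saline 1.5 mL/kg. Sodium pentobarbital 60 mg/kg ip 10 min later; sleeping time from loss to regain of righting reflex; decrease versus saline control, mean ± SEM.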

Series [5] has as its system Mus musculus. In words: Sleeping time decrease in mice was determined after intravenous administration of compound at 1 umol/kg of body weight. It is filed as functional.
In series [6] the test system is Mus musculus. In words: Sleeping time decrease in mice was determined after intravenous administration of compound at 5 umol/kg of body weight. The format is functional. The method in brief: as §2
For series [7], the system named is Mus musculus. Briefly: Sleeping time of mice was determined after intravenous administration of compound at 15 umol/kg of body weight. The format is functional. In a few lines:
as §1

Series [8] relates to Mus musculus. Briefly: Sleeping time decrease in mice was determined after intravenous administration of compound at 50 umol/kg of body weight. It is filed as functional. The method in brief: as §2
Series [9] has as its system Mus musculus. In words: Sleeping time decrease in mice was determined after intravenous administration of compound at 0.5 umol/kg of body weight. It is filed as functional. In a few lines: as §2
Series [10] deals with Rattus norvegicus. Briefly: Maximal changes in rat hippocampal acetylcholine concentration after administration of compound through a microdialysis probe. It is filed as functional, Hippocampus. In a few lines:
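Male Sprague–Dawley rats (250–300 g), guide cannula in ventral hippocampus, probe (4 mm polycarbonate) inserted after 7 days. Perfused with artificial CSF plus 2 µM neostigmine at 2 µL/min; baseline is mean of three 20-min fractions. Compound perfused at 1 nmol/µL through probe; maximal ACh change expressed as % of baseline.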

For series [11], the target named is T1, Thyrotropin-releasing hormone receptor (Rattus norvegicus, UniProt Q01717).
T1 sequence (Q01717 whole entry): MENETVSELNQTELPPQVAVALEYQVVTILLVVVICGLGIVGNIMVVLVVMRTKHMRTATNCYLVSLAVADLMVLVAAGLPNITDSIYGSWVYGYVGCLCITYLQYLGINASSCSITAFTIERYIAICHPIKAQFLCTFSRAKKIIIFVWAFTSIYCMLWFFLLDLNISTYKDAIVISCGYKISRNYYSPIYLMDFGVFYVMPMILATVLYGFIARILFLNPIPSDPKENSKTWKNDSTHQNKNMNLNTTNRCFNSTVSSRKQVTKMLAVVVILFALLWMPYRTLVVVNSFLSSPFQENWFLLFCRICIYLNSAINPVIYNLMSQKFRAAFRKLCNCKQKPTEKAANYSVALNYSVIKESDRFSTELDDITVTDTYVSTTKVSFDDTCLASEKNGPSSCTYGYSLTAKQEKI
In words: Inhibition of [3H][3-Me-His2]-TRH binding to thyrotropin releasing hormone receptor of rat forebrain. In a few lines:
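Rat forebrain membrane suspension in 20 mM phosphate pH 7.4, incubated 180 min at 4 °C with 2 nM [3H][3-Me-His2]TRH and varying test concentrations. Nonspecific binding defined with 10 µM TRH; Ki reported.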

The nature of series [12]: Half-life of compound in rat plasma was determined. It is filed as ADME, cell-free. In a few lines: (§3)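 About 100 nmol compound per 1 mL rat plasma or 20% rat brain homogenate (0.1 M phosphate, pH 7.4), shaken at 37 °C. Aliquots taken at 2–90 min and quenched in ice-cold 5% acetic acid/acetonitrile, then centrifuged. Loss of compound followed by HPLC against standards in heat-denatured matrix; t1/2 from the decline.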

Series [13] can be described thus: Half-life of compound in rat brain homogenate was determined. The format is ADME, tissue-based. The method in brief:
as §3

The logP is a log measure of how a compound divides between an organic and an aqueous phase. A lower logP goes with a more hydrophilic compound. `NC(=O)C1=CN(CCC[C@H](NC(=O)[C@@H]2CCC(=O)N2)C(=O)N2CCC[C@H]2C(N)=O)C=CC1` registered a logP in series [1] of -2.39. The Sleeping time in [2] worked out at 58.1 min. Further, in series [3], the “K''IAM” value is on record as 1.47.

As to `NC(=O)C1=CN(CCCCC(NC(=O)[C@@H]2CCC(=O)N2)C(=O)N2CCC[C@H]2C(N)=O)C=CC1` (stereo partly specified), the logP in series [1] is -1.94. In series [2], this compound displayed a Sleeping time of 48.8 min. In addition, in series [3], the “K''IAM” value came out at 2.3.

`NC(=O)C1=CN(C[C@H](NC(=O)[C@@H]2CCC(=O)N2)C(=O)N2CCC[C@H]2C(N)=O)C=CC1`: the Sleeping time in series [4] is listed as 23.2 min; in series [5], 5.4 min; in series [6] it was 14.1 min; in [7], 19.4 min; in [8] it was 24.2 min; in series [9], 2.8 min. This compound registered a log partition coefficient (logP) in series [1] of -3.29. In addition, the “K''IAM” value in [3] is recorded as 0.55.

In [1], `NC(=O)C1=CN(CCC(NC(=O)[C@@H]2CCC(=O)N2)C(=O)N2CCC[C@H]2C(N)=O)C=CC1` (stereo partly specified) yielded a logP of -2.84. The same compound returned a Sleeping time in series [2] of 44.7 min. Besides, the “K''IAM” value in series [3] turned out to be 0.8.

By Ki is commonly meant the equilibrium dissociation constant of an inhibitor or competing ligand from its target. `NC(=O)c1ccc[n+](CCC[C@H](NC(=O)[C@@H]2CCC(=O)N2)C(=O)N2CCC[C@H]2C(N)=O)c1` gave a logP in series [1] of -1.74. The same compound returned a Maximal change in series [10] of 145%. For the same compound, the “K''IAM” value in series [3] worked out at 0.49. The same compound displayed a Ki in series [11] of over 10 µM.

Take `NC(=O)c1ccc[n+](C[C@H](NC(=O)[C@@H]2CCC(=O)N2)C(=O)N2CCC[C@H]2C(N)=O)c1.O=C([O-])C(F)(F)F`: in series [1], the logP was -2.64. In addition, the Maximal change in [10] came out at 279%. Also, the Sleeping time in series [2] was found to be 75.9 min. Besides, the “K''IAM” value in series [3] is 0.3. Moreover, the Ki in [11] is over 10 µM.

In series [1], `NC(=O)c1ccc[n+](CCCC[C@H](NC(=O)[C@@H]2CCC(=O)N2)C(=O)N2CCC[C@H]2C(N)=O)c1` registered a logP of -1.29. Also, the Maximal change in series [10] was determined as 242%. Further, the “K''IAM” value in series [3] is 0.6. The compound also gave an inhibitory constant (Ki) in series [11] of over 10 µM.

`NC(=O)c1ccc[n+](CC[C@H](NC(=O)[C@@H]2CCC(=O)N2)C(=O)N2CCC[C@H]2C(N)=O)c1` returned a logP in [1] of -2.18. In [10], this compound registered a Maximal change of 216%. For the same compound, the “K''IAM” value in [3] came out at 0.42. The compound also displayed a Ki in series [11] of over 10 µM.

One may read the half-life as how long it takes for the measured level to halve. The low end stands for fast loss, the high end for slow loss. In [1], `NC(=O)[C@@H]1CCCN1C(=O)[C@H](Cc1cnc[nH]1)NC(=O)[C@@H]1CCC(=O)N1` [PROTIRELIN] returned a logP of -1.74. The same compound came in with a Maximal change in series [10] of 394%. Also, the half-life in series [12] came to 11 min; in [13] it was 16 min. The Sleeping time in [2] amounted to 26 min. Besides, in series [3], the “K''IAM” value came out at 0.51. Affinity in series [11] was put at a Ki of 0.0423 µM.

The values are drawn from ChEMBL document CHEMBL1137824, “Centrally acting and metabolically stable thyrotropin-releasing hormone analogues by replacement of histidine with substituted pyridinium” (J Med Chem, 2004).
